One block for each compound: values may come before it. Calls of active or inactive are those of the source. The calls are words filed in the database; no cut-off is given here.
What was measured:
DNA [1] = assay: Binding affinity to calf thymus DNA at 4 uM by fluorescence spectrophotometric titration; assay type: nucleic-acid assay; details: Bos taurus
Summary of the method: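 ctDNA sonicated in TE buffer, concentration taken from A260 and given in base pairs. Compound (4 µM) in 0.01 M Tris, pH 7.4, 25 °C titrated with ctDNA (0–55 µM bp) until spectra stopped changing. Excitation 424 nm, slit widths 10 nm; binding constant derived from the change in emission.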

HeLa [2] = assay: Cell cycle arrest in human HeLa cells assessed as accumulation at G2/M phase at 24 uM after 48 hrs; assay type: functional
Summary of the method: (§1)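 Cells seeded at 8 · 10^5 per 60 mm dish, allowed to settle 24 h (37 °C, 5% CO2), then exposed to the drug for 24 or 48 h. Adherent plus floating cells (5 · 10^5) were fixed in cold 70% ethanol at −20 °C overnight, treated with RNase A (100 µg/mL) and stained with propidium iodide (20 µg/mL) in Vindelov's solution for 30 min at RT. Flow cytometry used 488 nm excitation, FL-2 at 585 ± 21 nm, and histograms were modelled for G0/G1, S and G2/M fractions.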

HeLa [3] = assay: Cell cycle arrest in human HeLa cells assessed as accumulation at G0/G1 phase at 24 uM after 48 hrs; assay type: functional; summary of the method: as §1
HCT-116 [4] = assay: Cytotoxicity against human HCT116 cells after 48 hrs by MTT assay; assay type: functional, cell-based; details: HCT-116, 48 h
HeLa [5] = assay: Cytotoxicity against human HeLa cells after 72 hrs by MTT assay; assay type: functional, cell-based
HCT-116 [6] = assay: Cytotoxicity against human HCT116 cells after 72 hrs by MTT assay; assay type: functional, cell-based; details: Homo sapiens, HCT-116, 72 h
HCT-116 [7] = assay: Induction of apoptosis in human HCT116 cells at 10 uM after 24 hrs; assay type: functional
Summary of the method: (§2)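 After 24 or 48 h of drug exposure, all cells were collected, combining trypsinised adherent cells with floating cells from the medium. Cells (1 × 10^6) were fixed in cold 70% ethanol overnight at −20 °C and stained with DAPI (10 µg/mL) for 30 min in the dark at RT. Under fluorescence microscopy, 300 cells per sample were scored, with condensed or fragmented nuclei counted as apoptotic.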

HeLa [8] = assay: Antiproliferative activity against human HeLa cells assessed as increase of floating cells in total cell population at 24 uM after 24 hrs; assay type: functional
Summary of the method: (§3)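 Cells seeded (8 · 10^5 per 60 mm dish), allowed to settle 24 h at 37 °C, 5% CO2, then treated with a single concentration for 24 or 48 h. Adherent and floating cells counted by Coulter counter. Total cell number given as % of untreated control; floating cells as % of total cell number.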

HCT-116 [9] = assay: Cell cycle arrest in human HCT116 cells assessed as accumulation at G2/M phase at 10 uM after 24 hrs; assay type: functional; summary of the method: as §1
HeLa [10] = assay: Induction of apoptosis in human HeLa cells at 24 uM after 48 hrs; assay type: functional; summary of the method: as §2
HCT-116 [11] = assay: Cell cycle arrest in human HCT116 cells assessed as accumulation at G2/M phase at 10 uM after 48 hrs; assay type: functional; summary of the method: as §1
HCT-116 [12] = assay: Antiproliferative activity against human HCT116 cells assessed as decrease in total cell population at 10 uM after 24 hrs; assay type: functional; set-up: scale not given: the % may be the effect or the level left; summary of the method: as §3
HeLa [13] = assay: Cell cycle arrest in human HeLa cells assessed as accumulation at G2/M phase at 24 uM after 24 hrs; assay type: functional; summary of the method: as §1
HeLa [14] = assay: Cell cycle arrest in human HeLa cells assessed as accumulation at S phase at 24 uM after 24 hrs; assay type: functional; summary of the method: as §1
HeLa [15] = assay: Antiproliferative activity against human HeLa cells assessed as decrease in total cell population at 24 uM after 24 hrs; assay type: functional; set-up: scale not given: the % may be the effect or the level left; summary of the method: as §3
HeLa [16] = assay: Cell cycle arrest in human HeLa cells assessed as accumulation at G0/G1 phase at 24 uM after 24 hrs; assay type: functional; summary of the method: as §1
DNA [17] = assay: Binding affinity to calf thymus DNA at 50 uM by circular dichroism spectrophotometric titration; assay type: nucleic-acid assay; details: Bos taurus
HCT-116 [18] = assay: Antiproliferative activity against human HCT116 cells assessed as increase of floating cells in total cell population at 10 uM after 48 hrs; assay type: functional; summary of the method: as §3
HCT-116 [19] = assay: Induction of apoptosis in human HCT116 cells at 10 uM after 48 hrs; assay type: functional; summary of the method: as §2
HCT-116 [20] = assay: Antiproliferative activity against human HCT116 cells assessed as decrease in total cell population at 10 uM after 48 hrs; assay type: functional; set-up: scale not given: the % may be the effect or the level left; summary of the method: as §3
HCT-116 [21] = assay: Cell cycle arrest in human HCT116 cells assessed as accumulation at G0/G1 phase at 10 uM after 24 hrs; assay type: functional
Summary of the method: (§4)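 Adherent plus floating cells (5 · 10^5) collected 24 or 48 h after treatment, fixed in cold 70% ethanol at −20 °C overnight, washed in PBS. RNase A (100 µg/mL) and propidium iodide (20 µg/mL) in Vindelov's solution, 30 min at RT. Flow cytometry with 488 nm excitation, emission 585 ± 21 nm; % cells per cycle phase from DNA content histograms.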

HeLa [22] = assay: Cell cycle arrest in human HeLa cells assessed as accumulation at S phase at 24 uM after 48 hrs; assay type: functional; summary of the method: as §1
HCT-116 [23] = assay: Cell cycle arrest in human HCT116 cells assessed as accumulation at S phase at 10 uM after 48 hrs; assay type: functional; summary of the method: as §1
HCT-116 [24] = assay: Cell cycle arrest in human HCT116 cells assessed as accumulation at S phase at 10 uM after 24 hrs; assay type: functional; summary of the method: as §1
HeLa [25] = assay: Cytotoxicity against human HeLa cells after 48 hrs by MTT assay; assay type: functional, cell-based
HCT-116 [26] = assay: Antiproliferative activity against human HCT116 cells assessed as increase of floating cells in total cell population at 10 uM after 24 hrs; assay type: functional; summary of the method: as §3
HCT-116 [27] = assay: Cell cycle arrest in human HCT116 cells assessed as accumulation at G0/G1 phase at 10 uM after 48 hrs; assay type: functional; summary of the method: as §4
HeLa [28] = assay: Induction of apoptosis in human HeLa cells at 24 uM after 24 hrs; assay type: functional; summary of the method: as §2

- K (DNA [1]): 7.95 ×10⁵ /M
SMILES: Nc1ccc2cc3ccc(N)cc3nc2c1

- K (DNA [1]): 3.8 ×10⁵ /M
- Activity (DNA [17]): Active
SMILES: CCCNC(=O)Nc1ccc2cc3ccc(NC(=O)NCCC)cc3nc2c1.Cl
- Activity (HeLa [2]): 10.06%
- Activity (HeLa [3]): 72.81%
- IC50 (HCT-116 [4]): 10.3 µM
- IC50 (HeLa [5]): 29.3 µM
- IC50 (HCT-116 [6]): 61.5 µM
- Activity (HCT-116 [7]): 2.22%
- Activity (HeLa [8]): 3.84%
- Activity (HCT-116 [9]): 19.14%
- Activity (HeLa [10]): 1%
- Activity (HCT-116 [11]): 15.11%
- Activity (HCT-116 [12]): 86.16%
- Activity (HeLa [13]): 13.4%
- Activity (HeLa [14]): 24.12%
- Activity (HeLa [15]): 91.36%
- Activity (HeLa [15]; in the assay text read “after 48 hrs” for “after 24 hrs”): 89.95%
- Activity (HeLa [16]): 62.48%
- Activity (HCT-116 [18]): 4.34%
- Activity (HCT-116 [19]): 2.89%
- Activity (HCT-116 [20]): 71.3%
- Activity (HCT-116 [21]): 45.07%
- Activity (HeLa [22]): 17.12%
- Activity (HCT-116 [23]): 27.16%
- Activity (HCT-116 [24]): 35.8%
- IC50 (HeLa [25]): 23.9 µM
- Activity (HCT-116 [26]): 5.48%
- Activity (HCT-116 [27]): 57.74%
- Activity (HeLa [28]): 0.89%
